The source made the active and inactive calls. The calls are words filed in the database; no cut-off is given here.
Legend:
[1] = biological target: T1, Estrogen receptor (Homo sapiens) (UniProt P03372); assay: Induction of ERalpha-mediated pS2 gene expression in human MCF7 cells at 10 nM after 24 hrs by real-time quantitative PCR analysis; assay type: cell-based
T1 sequence (whole entry): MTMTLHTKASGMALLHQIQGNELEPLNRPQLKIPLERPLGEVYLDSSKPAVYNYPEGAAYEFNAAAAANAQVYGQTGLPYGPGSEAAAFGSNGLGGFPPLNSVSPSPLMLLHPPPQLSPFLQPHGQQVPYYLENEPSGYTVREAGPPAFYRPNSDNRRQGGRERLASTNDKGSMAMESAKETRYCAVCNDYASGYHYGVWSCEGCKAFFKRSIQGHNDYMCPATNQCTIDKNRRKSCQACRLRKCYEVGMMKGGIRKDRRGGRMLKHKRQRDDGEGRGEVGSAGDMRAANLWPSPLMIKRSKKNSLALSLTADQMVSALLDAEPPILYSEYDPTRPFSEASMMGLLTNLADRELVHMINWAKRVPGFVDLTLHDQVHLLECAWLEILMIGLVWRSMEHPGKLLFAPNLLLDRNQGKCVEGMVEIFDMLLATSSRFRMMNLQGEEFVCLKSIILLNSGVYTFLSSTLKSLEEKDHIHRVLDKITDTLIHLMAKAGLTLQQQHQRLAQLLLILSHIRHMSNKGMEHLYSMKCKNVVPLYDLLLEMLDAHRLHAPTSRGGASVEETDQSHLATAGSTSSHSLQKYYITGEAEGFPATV
How it was run: (§1)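 MCF-7 cells were grown overnight in phenol red-free DMEM with 5% charcoal-stripped FBS. They were then exposed to ligand at 10 nM final or to solvent for 6 h or 24 h. Total RNA was extracted and reverse-transcribed. pS2 mRNA was measured by TaqMan real-time qPCR with RPLPO as reference and reported as fold change relative to control.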

[2] = biological target: T1, Estrogen receptor (Homo sapiens); assay: Agonist activity at ERalpha expressed in HEK293 cells at 10 uM after 24 hrs by luciferase reporter gene assay relative to 3,17-beta-estradiol; assay type: functional, cell-based
How it was run: (§2)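 HEK293 cells (no endogenous ER) in phenol-free DMEM with 5% delipidated FBS were transfected for 4 h with 5 ng ERα or ERβ expression vector, 75 ng pERE2TATA-LUC reporter and 20 ng pCMVβ. Cells then received 10 μM compound, 10 nM E2 or vehicle (0.1% v/v) for 24 h. Luciferase was normalized to β-galactosidase and expressed as 100% × (test − vehicle)/(E2 − vehicle). Values are means of at least three independent transfections.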

[3] = biological target: Estrogen receptor beta (Homo sapiens) (UniProt Q92731); assay: Agonist activity at ERbeta expressed in HEK293 cells at 10 uM after 24 hrs by luciferase reporter gene assay relative to 3,17-beta-estradiol; assay type: functional, cell-based; how it was run: as §2
[4] = biological target: T1, Estrogen receptor (Homo sapiens); assay: Induction of ERalpha-mediated pS2 gene expression in human MCF7 cells at 10 nM after 6 hrs by real-time quantitative PCR analysis relative to control; assay type: cell-based; how it was run: as §1
[5] = species: Homo sapiens; assay: Selectivity ratio of relative binding affinity for human ERalpha to relative binding affinity for human ERbeta
How it was run: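 COS-1 cells in DMEM with 10% delipidated FBS were transfected for 24 h with human ERα or ERβ vector (pSG5-hERα/β). Cells were washed, lysed in 0.5 M NaOH at 56 °C for 15 min and counted by scintillation, with nonspecific binding subtracted.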

[6] = Selectivity for ERalpha over ERbeta
[7] = biological target: T1, Estrogen receptor (Homo sapiens); assay: Antagonist activity at ERalpha in human MCF7 cells assessed as decrease in 3,17-beta-estradiol-induced pS2 gene expression at 1 uM after 24 hrs by real-time quantitative PCR analysis; assay type: functional, cell-based
How it was run: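 Competition format: MCF-7 cells were first grown overnight in phenol red-free DMEM with 5% charcoal-stripped FBS. They were then co-treated for 24 h with 10 nM E2 plus 1 μM compound. Total RNA was extracted and pS2 mRNA was quantified by TaqMan real-time qPCR, normalized to RPLPO.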

[8] = biological target: T1, Estrogen receptor (Homo sapiens); assay: Induction of ERalpha-mediated pS2 gene expression in human MCF7 cells at 10 uM after 24 hrs by real-time quantitative PCR analysis; assay type: cell-based
[9] = biological target: T1, Estrogen receptor (Homo sapiens); assay: Ratio of compound to 3,17-beta-estradiol binding affinity at ERalpha expressed in COS-1 cells

Sequence of Estrogen receptor beta (Homo sapiens) (Q92731 whole entry): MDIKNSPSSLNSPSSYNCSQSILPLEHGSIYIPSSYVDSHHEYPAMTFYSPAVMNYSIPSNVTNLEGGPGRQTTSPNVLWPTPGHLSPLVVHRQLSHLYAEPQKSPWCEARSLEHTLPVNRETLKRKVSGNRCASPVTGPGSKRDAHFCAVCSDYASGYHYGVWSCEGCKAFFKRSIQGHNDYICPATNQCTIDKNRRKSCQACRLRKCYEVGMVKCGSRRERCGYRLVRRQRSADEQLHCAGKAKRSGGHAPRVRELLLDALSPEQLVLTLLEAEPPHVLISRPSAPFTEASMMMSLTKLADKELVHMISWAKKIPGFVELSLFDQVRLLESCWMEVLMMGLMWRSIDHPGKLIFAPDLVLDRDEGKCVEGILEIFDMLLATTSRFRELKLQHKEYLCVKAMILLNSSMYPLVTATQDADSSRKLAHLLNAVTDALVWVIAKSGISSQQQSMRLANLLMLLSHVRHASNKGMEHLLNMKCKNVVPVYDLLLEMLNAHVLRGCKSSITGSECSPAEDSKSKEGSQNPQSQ

## Oc1ccc(CCCC2=NOC(c3ccccc3)C2)cc1 (single isomer, unassigned; 45a)
[1]
  Activity: inactive
[2]
  Activity: 104%
[3]
  Activity: 44.7%
[4]
  fold change (FC): 1.8
[5]
  Ratio: 157
[6]
  Selectivity ratio: 2
[7]
  inhibition: 32%

## Oc1ccc(CCCC2=NOC(c3ccccc3)C2)cc1 (single isomer, unassigned; 45b)
[8]
  Activity: inactive
[1]
  Activity: inactive
[2]
  Activity: 65%
[3]
  Activity: 77.1%
[5]
  Ratio: 41
[7]
  inhibition: 27%

## CC1(c2ccccc2)CC(CCCc2ccc(O)cc2)=NO1 (single isomer, unassigned; 46a)
[2]
  Activity: 14.4%
[3]
  Activity: -0.9%
[5]
  Ratio: 13

## CC1(c2ccccc2)CC(CCCc2ccc(O)cc2)=NO1 (single isomer, unassigned; 46b)
[2]
  Activity: 13.6%
[3]
  Activity: 10.6%
[5]
  Ratio: 1

## O=C(CCCc1ccc(O)cc1)CC(O)c1ccccc1 (single isomer, unassigned; 50a)
[8]
  Activity: inactive
[1]
  Activity: inactive
[2]
  Activity: 139%
[3]
  Activity: 170%
[5]
  Ratio: 4
[9]
  Ratio: 2
[7]
  inhibition: 23%

## O=C(CCCc1ccc(O)cc1)CC(O)c1ccccc1 (single isomer, unassigned; 50b)
[1]
  Activity: Active
[2]
  Activity: 140%
[3]
  Activity: 155%
[5]
  Ratio: 5
[7]
  inhibition: 29%

## c1ccc(CCCC2=NOC(c3ccccc3)C2)cc1 (stereo in doubt; 43b)
[2]
  Activity: 11.5%
[3]
  Activity: 17.2%
[5]
  Ratio: 1

— ChEMBL document CHEMBL1157808, “Synthesis and biological evaluation of phenolic 4,5-dihydroisoxazoles and 3-hydroxy ketones as estrogen receptor alpha and beta agonists” (Bioorg Med Chem, 2010)
